# Source: PubChem
# GAA850 FXN act = FXN promoter activators, primary screen, cell-based, luciferase luminescence, HEK293 lucGAA850; HEK293 lucGAA850 FXN promoter luciferase reporter, 24 h; percent of 10 µM SAHA response; activation, % at 6 µM; 360,000 compounds, 0.56% hits; AID 540364, 2011;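 active means activation above the average of all compounds screened plus 3 SD, cutoff fixed separately per campaign, cut at about 7.5% in these data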
# ABHD5 PLIN5 PPI = ABHD5-PLIN5 interaction inhibitors, primary screen, cell lysate, split luciferase complementation, luminescence; Split G. princeps luciferase complementation, 4 h; 360,000 compounds, 0.78% hits; AID 602281, 2012; inhibition, % at 4 µM;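 active means inhibition above the mean inhibition across every tested compound plus 3 SD, cut at about 22% in these data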
# Target sequence (Q00G26 whole entry, looked up): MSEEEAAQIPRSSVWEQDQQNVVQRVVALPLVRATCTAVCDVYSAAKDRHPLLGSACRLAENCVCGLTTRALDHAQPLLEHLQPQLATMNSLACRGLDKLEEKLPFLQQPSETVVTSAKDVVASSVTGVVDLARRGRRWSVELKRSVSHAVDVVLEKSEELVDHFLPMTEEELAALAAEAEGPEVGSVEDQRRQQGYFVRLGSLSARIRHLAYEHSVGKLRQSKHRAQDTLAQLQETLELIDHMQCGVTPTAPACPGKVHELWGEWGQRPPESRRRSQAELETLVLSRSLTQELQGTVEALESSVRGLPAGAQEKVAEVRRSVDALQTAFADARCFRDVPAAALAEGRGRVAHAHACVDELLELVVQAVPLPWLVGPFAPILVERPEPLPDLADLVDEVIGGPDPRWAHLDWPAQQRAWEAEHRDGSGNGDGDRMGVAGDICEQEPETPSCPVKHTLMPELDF
# Target sequence (Q8WTS1 whole entry, looked up): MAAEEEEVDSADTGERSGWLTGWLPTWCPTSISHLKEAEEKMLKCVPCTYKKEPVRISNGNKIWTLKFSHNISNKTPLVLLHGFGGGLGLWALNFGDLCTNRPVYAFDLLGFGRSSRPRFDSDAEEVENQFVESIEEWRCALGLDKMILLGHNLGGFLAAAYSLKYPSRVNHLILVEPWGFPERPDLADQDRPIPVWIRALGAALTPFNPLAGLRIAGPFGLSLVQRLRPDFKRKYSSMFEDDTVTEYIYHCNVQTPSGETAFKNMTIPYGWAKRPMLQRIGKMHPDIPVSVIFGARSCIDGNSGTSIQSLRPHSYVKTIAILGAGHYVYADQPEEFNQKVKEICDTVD
# Rad51 HR inh = human RAD51 strand exchange inhibitors, primary screen, biochemical, fluorescence | inhibition, % at 10 µM | hRad51 DNA strand exchange, fluorescence dequenching | DNA repair protein RAD51 homolog 1 (Homo sapiens), Q06609 | 200,000 compounds, 0.085% hits | AID 1385, 2008;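 active means inhibition above 40% at the single screening dose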
#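 Material: Human Rad51 nucleoprotein filaments preassembled on unlabelled ssDNA | Also added: Labelled 47-mer dsDNA for strand exchange | Dosing: Single dose, 10 µM final compound | Schedule: 30-min compound preincubation and 15-min exchange, both room temperature | Technique: Fluorescence dequenching at 485/520 nm | Measure: Percent inhibition relative to plate controls and blanks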
# HIF activator = HIF pathway transcriptional activators, primary screen, cell-based, U2OS HRE-luciferase, luminescence | U2OS HRE-luciferase reporter; normalized: DMSO 0%, desferrioxamine 100% | 300,000 compounds, 0.32% hits | activation, % at 7.5 µM (by protocol);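 active means mean activation of at least 10% of the iron chelator positive control signal, with at least half of replicates also reaching 10%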
# TAG inh = inhibitors of triacylglycerol accumulation, primary screen, cell-based, uHTS, fluorescence, H9c2 | inhibition, % at 12.5 µM | 230,000 compounds, 0.66% hits | H9c2 cells, Nile Red lipid (TAG) fluorescence; cells loaded with 200 µM oleic acid;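 active means pattern-corrected inhibition of lipid staining of at least 50% with the nuclear-stain viability signal not falling by more than 50%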
# Hsp70 activator = Hsp70 transcriptional activators, primary screen, cell-based, HeLa, Hsp70 promoter luciferase, luminescence, 10 µM | 200,000 compounds, 0.04% hits | HeLa Hsp70 promoter luciferase reporter; scaled: vehicle 0, proteasome-inhibitor control 100% | AID 1203, 2008 | activation, % at 10 µM;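 active means activation above the mean across all tested compounds plus 3 SD, cutoff set per campaign, cut at about 5.5% in these data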
# ABHD5-PLIN5 conf = ABHD5-PLIN5 interaction inhibitors, confirmation, biochemical, luminescence; inhibition, % at 4 µM; AID 651612, 2012; 2,200 compounds, 67% hits; shares compounds with ABHD5 PLIN5 PPI; in the data active means inhibition above about 23%
# HNF4 split-luc = HNF4 dimerization inhibitors, counter-screen for ABHD5-PLIN5 interaction inhibitor project, biochemical, split-luciferase complementation, luminescence. inhibition, % at 4 µM. shares compounds with ABHD5 PLIN5 PPI. AID 651674, 2012. 2,200 compounds, 77% hits;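 active means mean inhibition across replicate wells exceeding the computed hit threshold, cut at about 13% in these data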;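 further: light from luciferase halves that rejoin when HNF4 fusion proteins dimerize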
# Numbers stand for hits; – = inactive; · = not tested or not shown. Sampled rows, rich in hits. Any-hit rate of the full collection: about 1.9%.
SMILES,GAA850 FXN act,ABHD5 PLIN5 PPI,Rad51 HR inh,HIF activator,TAG inh,Hsp70 activator,ABHD5-PLIN5 conf,HNF4 split-luc
COc1ccc(-c2cc(C(F)(F)F)nc(S(C)(=O)=O)n2)cc1,–,48.4,–,–,–,–,67.2,91.1
COC(=O)[C@@]1(Cc2ccc(F)cc2)[C@H]2c3cc(C(=O)N(C)C)n(CCCNc4ncc(C(F)(F)F)cc4Cl)c3C[C@H]2CN1C(=O)c1ccccc1,·,25,·,·,·,·,–,–
CC1Sc2ccc(S(=O)(=O)N3CCC(C(=O)NCc4ccc(Cl)cc4)CC3)cc2NC1=O (stereo unspecified),–,26.7,·,–,·,·,43.5,·
O=[N+]([O-])c1ccc(/C=N/Nc2ccc3ccccc3c2)o1,–,28,–,–,·,–,31,17
O=C(Nc1ccc(F)cc1)c1nc2c(nnn2Cc2cccc3ccccc23)c(=O)[nH]1,–,–,–,–,–,·,·,·
Cc1cccc(N=C2NC(=O)/C(=C/C=C/c3ccco3)S2)c1,–,24.5,–,–,·,–,47.9,34.0
CCCCc1nnc(NC(=O)COc2ccc3c(C)cc(=O)oc3c2)s1,·,·,–,–,·,·,·,·
CCOc1ccc(C(C)=O)cc1N1C(=O)C2C3C=CC(O3)C2C1=O (stereo unspecified),–,30,–,–,·,–,–,80
O=c1[nH]cnc2c1c(-c1ccccc1)cn2-c1ccccc1,–,–,·,–,·,·,·,·
COc1ccc2cc(/C=C/C(=O)c3ccco3)c(Cl)nc2c1,·,·,·,–,·,–,·,·
CCSc1nnc(-c2c[nH]c3ccccc23)o1,–,98,·,–,·,·,–,–
CC1(C)CC(=O)C(CC2CCCCC2=O)C(=O)C1 (stereo unspecified),–,–,·,–,–,·,·,·
CCCCn1nc(C(=O)Nc2c(C)n(C)n(-c3ccccc3)c2=O)c2ccccc2c1=O,–,–,·,·,–,·,·,·
CCNS(=O)(=O)c1ccc(Br)c(OC)c1,–,–,–,–,·,–,·,·
COC(=O)C(C(=O)OC)C(CC(=O)c1ccc(C)cc1)c1cc(OC)c(OC)c(OC)c1 (stereo unspecified),–,–,·,–,·,·,·,·
C[C@@H]1CN([C@H](C)CO)C(=O)c2cc(NC(=O)Nc3cccc4ccccc34)ccc2O[C@H]1CN(C)Cc1ccc(C(F)(F)F)cc1,–,–,·,·,–,·,·,·
CCOc1cc(S(=O)(=O)N2CCN(C(=O)c3ccco3)CC2)ccc1F,–,–,·,–,·,·,·,·
COc1ccc(OC)c(/C=C/C(=O)c2ccc(Cl)cc2)c1,–,49,–,–,·,–,72,55
COc1ccc(C)c2sc(N(CCN(C)C)C(=O)/C=C/c3cccs3)nc12,–,35,·,–,·,·,23,–
C#CCN(C[C@@H]1[C@@H](OC(=O)NC2CCCC2)[C@@H](OC(=O)NC2CCCC2)Cn2c(=O)ccc(=O)n21)S(=O)(=O)c1ccc(C)cc1,–,38,·,·,–,·,64,24
CN1CCc2c(sc3nc(NCCO)n(-c4cccc(Cl)c4)c(=O)c23)C1,–,–,·,–,·,·,·,·
O=C(/C=C/c1cccc(OCc2ccccc2)c1)c1cccnc1,–,36,–,–,–,–,61,70
C=CC[C@H](CC(=O)N(CCO)Cc1ccccc1)C(=O)N[C@@H](COC(=O)[C@@H](CC=C)Cc1ccc(F)cc1)Cc1c[nH]c2ccccc12,–,–,·,·,–,·,·,·
CCC(=O)Nc1ccc(NCc2cccs2)cc1,–,–,·,–,·,·,·,·
O=C(O)/C=C/C(=O)c1ccc2c(c1)CCc1ccccc1-2,–,94.8,·,–,–,·,104.3,110.3
SMILES,GAA850 FXN act,ABHD5 PLIN5 PPI,Rad51 HR inh,HIF activator,TAG inh,Hsp70 activator,ABHD5-PLIN5 conf,HNF4 split-luc
O=C(/C=C/c1ccccc1O)c1ccccc1,–,29,·,·,–,·,79,64
COc1cc2cc(/C=C/C(=O)c3ccco3)c(Cl)nc2cc1OC,–,38,–,–,–,–,90,82
Cn1c(CN2CCCC2)nc2cc(NC(=O)c3ccc(Cl)cc3)ccc21,–,49.4,·,–,–,–,–,–
COc1cc(OC)cc(C(=O)NC(=S)N(Cc2ccccc2)C(C)C)c1,–,45.4,·,–,·,·,69.9,–
CC1CN(C(C)C)C(=S)N(c2ccccc2)C1=O (stereo unspecified),–,–,·,·,–,·,·,·
CC(NC(=O)/C=C/c1ccco1)c1nc2ccccc2n1Cc1ccccc1F (stereo unspecified),–,35,–,–,·,–,–,–
CC(=O)C(=Cc1cccc(C#N)c1)C(=O)c1ccccc1,·,61.5,·,·,·,·,94.8,86.7
N#C/C(=C\c1ccco1)C(=O)NCC1CCCO1 (stereo unspecified),–,–,·,–,·,–,·,·
CCCC(=O)N1CCc2cc(OC)c(OC)cc2C1COc1ccccc1OC (stereo unspecified),–,–,·,–,·,·,·,·
CCc1c(C)sc(NC(=O)c2cccs2)c1C#N,–,24,–,–,·,–,–,–
CC(C)C(=O)NC(c1ccc(Cl)cc1Cl)c1ccc2cccnc2c1O (stereo unspecified),–,29.3,·,79.6,·,·,–,–
COc1ccc(OC)c(Cc2nnc(CCC(=O)NCc3nc4ccccc4s3)o2)c1,–,–,–,–,–,–,·,·
Cc1ccc(OCc2cc(C(=O)N(C)CCc3ccccn3)no2)cn1,–,–,·,–,·,·,·,·
